UBC13 polyUb: blocks human UBC13 polyubiquitin chain formation | P61088 | TR-FRET | inhibition, % at 20 µM | 330,000 compounds, 0.47% hits; in the data active = inhibition above about 45%, passing the limit was not always enough
Target sequence (P61088 whole entry, looked up): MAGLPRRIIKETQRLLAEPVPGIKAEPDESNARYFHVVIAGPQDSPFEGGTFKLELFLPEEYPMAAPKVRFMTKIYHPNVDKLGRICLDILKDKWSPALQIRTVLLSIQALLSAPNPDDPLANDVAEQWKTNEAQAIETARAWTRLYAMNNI
Apaf1 inhib: inhibitors of human Apaf-1 apoptosome | 330,000 compounds, 0.71% hits | O14727 | AID 489030 | inhibition, % at 20 µM | reconstituted apoptosome caspase-3 activity, DEVD-Rh110 fluorescence; active = inhibition of at least 40% at 20 µM
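System: Apoptosome proteins | Medium: Hepes pH 7.5 with detergent and BSA | Also added: Cytochrome c trigger plus (Z-DEVD)2-Rh110 caspase-3 substrate | Incubation: 30 min compound preincubation, 50 min activation, room temperature | Detection: Rhodamine 110 fluorescence at Ex 480/Em 540 nm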
MEKK3 PB1 HTS: MEKK3-MEK5 PB1 interaction, increase or decrease; Q99759; bead-based flow cytometry, Alexa488-MEK5 binding to MEKK3; actives lie on both sides; 0 = blocked by unlabeled MEK5, 100 = vehicle; binding response (% of control), % at 10 µM; 290,000 compounds, 1.4% hits;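 active = binding response more than 3 SD above or below the average of its plate-row segment, actives on both sides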;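 note: Alexa488 bead fluorescence after subtracting the streptavidin-only scavenger bead signal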
PREPL inhibitor: human PREPL enzyme inhibition | recombinant PREPL, fluorescence polarization activity-based probe | inhibition, % at 5.96 µM | 320,000 compounds, 0.68% hits | AID 2751; in the data active = inhibition above about 43%
MEKK2 mut-MEK5: signal of MEK5 binding to mutant human MEKK2 PB1 domain. bead flow cytometry, Alexa488-MEK5 binding to MEKK2 mutant. percent response, % at 10 µM. 290,000 compounds, 0.35% hits; in the data active = percent response above about 24%, passing the limit was not always enough
MEKK2wt PB1 HTS: raises or lowers MEK5 binding to wildtype human MEKK2 PB1 domain; Q9Y2U5; bead flow cytometry, Alexa488-MEK5 binding to MEKK2 WT; actives lie on both sides; binding response (% of control), % at 10 µM; 290,000 compounds, 1.1% hits; in the data active = binding response below about 67% or above about 130%
MEKK2wt confirm: raises or lowers MEK5 binding to wildtype human MEKK2, retest; shares compounds with MEKK3 PB1 HTS; bead flow cytometry, Alexa488-MEK5 binding to MEKK2 WT; actives lie on both sides; binding response (% of control), % at 10 µM; 5,900 compounds, 2.4% hits; in the data active = binding response below about 16% or above about 210%; inactive = in between
MEKK2mut confirm: signal of MEK5 binding to mutant human MEKK2, retest | percent response, % at 10 µM | shares compounds with MEKK3 PB1 HTS | bead flow cytometry, Alexa488-MEK5 binding to MEKK2 mutant | 5,900 compounds, 2% hits; in the data active = percent response mostly above about 71%, no sharp cut-off; inactive = mostly below about 38%;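 note: higher means compound restores mutant binding toward wildtype level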
MEKK3-MEK5 inh: MEKK3-MEK5 PB1 inhibition, single concentration confirmation | shares compounds with MEKK3 PB1 HTS | 5,900 compounds, 1.8% hits | binding response (% of control), % at 10 µM | bead flow cytometry, Alexa488-MEK5 binding to MEKK3; hits give low values;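 active = binding response below 72% of control, or above a set upper limit, though filed actives all read lower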;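 note: lower values mean stronger disruption of MEK5 binding to MEKK3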
A number is an active result; n = inactive; x = no result given; [ ] = another dose, or the depositor's remark. Hits are enriched below; roughly 3.1% of the tested compounds scored in any of these assays.

SMILES | UBC13 polyUb | Apaf1 inhib | MEKK3 PB1 HTS | PREPL inhibitor | MEKK2 mut-MEK5 | MEKK2wt PB1 HTS | MEKK2wt confirm | MEKK2mut confirm | MEKK3-MEK5 inh
COc1ccc(N2CSC3=C(C#N)C(c4cc(OC)ccc4OC)CC(=O)N3C2)c(OC)c1 (centres undefined) | n | n | n | n | n | n | x | x | x
COC(=O)c1c(C)oc(C)c1S(=O)(=O)N(Cc1ccccc1)C(C)C | n | n | 129 | n | n | n | -2.0[inhibitor] | n | n
Cc1nc(N)sc1-c1csc(Nc2ncccn2)n1 | x | x | 35[inhibitor] | x | n | n | n | n | 43
Cc1cccc(C)c1NC(=O)C(=O)NCCCN1CCOCC1 | n | n | 61.0[inhibitor] | n | n | n | n | n | n
COc1ccc(/C=C/C(=O)C2C(=O)C=C(C)OC2=O)cc1O (centres undefined) | n | n | n | n | n | n | x | x | x
CSc1nc(C)c(C(=O)Nc2ccccc2)c(-c2ccco2)c1C#N | n | n | 27[inhibitor] | n | n | 16[inhibitor] | n | n | n
C[C@H]1CN([C@@H](C)CO)C(=O)c2cccc(NC(=O)C3CC3)c2O[C@H]1CN(C)Cc1ccncc1 | n | n | x | n | x | x | x | x | x
N#C/C(=C\C=C\c1ccccc1[N+](=O)[O-])c1nc(-c2ccc3c(c2)OCO3)cs1 | n | n | n | n | 30 | 24 | n | n | n
CC[C@H](C)Cc1cn([C@@H](CCCN=C(N)N)C(=O)NCCCCCCCCCCC(=O)N2CCNCC2)nn1 | n | n | x | n | x | x | x | x | x
O=C(CSc1nc2nc3c(cc2c(=O)n1-c1ccccc1)CCCC3)Nc1ccccc1 | n | n | 131 | n | n | n | n | n | n
COCCN=c1scc(-c2cc(OC)c(OC)c(OC)c2)n1/N=C/c1c(C)[nH]c2ccccc12 | n | n | n | n | 77 | x | n | n | n
N#C/C(=C/c1ccc(N2CCCCCC2)o1)c1ccc(Cl)cc1 | n | n | n | n | 98 | n | n | n | n
NS(=O)(=O)c1ccc(CNc2nc(-c3cccnc3)nc3ccccc23)cc1 | n | n | n | n | n | n | x | x | x
CC(C)(C)NC(=O)COc1ccc(CNCc2cccnc2)cc1 | n | n | 56[inhibitor] | n | n | n | n | n | n
CCN1CCN(C(=S)Nc2ccc(Cl)c(Cl)c2)CC1 | n | n | 64[inhibitor] | n | n | 62[inhibitor] | n | n | n
Cc1ccc(C(=O)N/N=c2\sc3ccccc3n2C)cc1 | n | n | 136 | n | n | n | n | n | n
O=C(c1ccc(Cl)cc1)C1CCN(Cc2ccccc2)CC1 | n | n | n | n | n | n | x | x | x
O=C(COC(=O)c1ccc(S(=O)(=O)N2CCOCC2)cc1)NC1CCCCCCC1 | n | n | n | n | n | n | x | x | x
CCC(C)NC(=O)C(=O)NCc1ccncc1 (centres undefined) | n | n | 81[inhibitor] | n | n | n | n | n | n
O=C(NC1CC2CCCC(C1)N2Cc1ccco1)NC12CC3CC(CC(C3)C1)C2 (centres undefined) | n | n | 132 | n | n | n | n | n | n
Cc1ccc(C(=O)N2CCC3(CC2)NCCc2[nH]cnc23)cc1C | n | n | n | n | n | n | x | x | x
CCOc1ccc(N2C(N)=NC(N)=NC2(C)C)cc1 | n | n | n | n | n | n | x | x | x
Fc1ccccc1OCCCCCCN1CCCC1 | n | n | n | n | n | 141 | n | n | n
CCOC(=O)Cc1csc(NC(=O)CC(C)(C)CC(=O)O)n1 | n | n | 128.0 | n | n | n | n | n | n
CC(NC(=O)C(=O)N/N=C/c1ccccc1)c1ccccc1 (centres undefined) | n | n | n | n | 564.0 | 707.0 | n | n | n
SMILES | UBC13 polyUb | Apaf1 inhib | MEKK3 PB1 HTS | PREPL inhibitor | MEKK2 mut-MEK5 | MEKK2wt PB1 HTS | MEKK2wt confirm | MEKK2mut confirm | MEKK3-MEK5 inh
O=C(CN1C(=O)c2ccccc2C1=O)NC1CCC(O)CC1 (centres undefined) | n | n | x | n | x | x | x | x | x
COc1ccc(S(=O)(=O)NC2CC(C)(C)NC(C)(C)C2)c2ccccc12 | n | n | n | n | n | n | x | x | x
O=C(CSc1nnc(C2CC2)n1C1CC1)c1cc(F)ccc1F | n | n | x | x | x | x | x | x | x
CCc1noc(C)c1C(=O)OC(C)C(=O)Nc1ccccc1OC (centres undefined) | n | n | x | n | x | x | x | x | x
Cc1onc(-c2ccccc2Cl)c1C(=O)NCCN1Cc2ccccc2C1=O | n | n | 1.0[inhibitor] | n | n | 2.0[inhibitor] | n | n | n
O=C(Nc1ccccc1)c1cccc(S(=O)(=O)Nc2ccccn2)c1 | n | n | 75[inhibitor] | n | n | n | n | n | n
CN(CC(=O)Nc1ncn[nH]1)S(=O)(=O)c1ccc(Cl)cc1 | n | n | n | n | n | n | x | x | x
COc1ccc(NC(=O)NNC(=O)c2ccc3ccccc3c2)cc1OC | n | n | n | n | n | n | x | x | x
COC(CNC(=O)C(=O)Nc1cc2c3c(c1)CCN3C(=O)CC2)OC | n | n | n | n | n | n | x | x | x
O=C(c1ccc2ccccc2c1)C1CCCN(C(=O)c2cccnc2)C1 (centres undefined) | n | n | n | x | n | n | x | x | x
CCCCn1c(N)c(N(CC(C)C)C(=O)c2oc3c(Cl)cccc3c2C)c(=O)[nH]c1=O | n | n | x | n | x | x | x | x | x
COc1cccc(/C=C2\Sc3ccc(C(=O)NCc4cccnc4)cc3N(C)C2=O)c1 | n | n | n | n | n | n | x | x | x
CCCCCOc1ccc(C2NC(=O)NC2=O)cc1 (centres undefined) | n | n | n | n | n | n | x | x | x
CC(=O)N1N=C(c2ccccc2)CC1c1cn(C)c2ccccc12 (centres undefined) | n | n | 157 | n | n | n | n | n | n
COc1ccc(Cl)cc1C(=O)Nn1cnnc1 | n | n | n | n | n | n | x | x | x
Nc1nc(Nc2ccccc2)nc2ccccc12 | n | n | n | n | n | n | x | x | x
CCOc1cc(/C=N/NC(N)=O)cc(Br)c1OCC(=O)Nc1ccccc1C | n | n | 122 | n | n | n | n | n | n

Bioassay records (PubChem)
